Converted amounts (≈) assume the structure as drawn. The source made the active and inactive calls. Bounds are passed on as bounds.

In one series the test system is HeLa. Description: Cytotoxicity against human HeLa cells after 24 hrs by LDH release assy. The class given is cell-based. The method in brief: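 HeLa cells in DMEM with 10% FBS at 37 °C, 5% CO2, dosed at 70-80% confluence with compound diluted in medium at 25, 50 and 100 µM for 24 h. Supernatant mixed with LDH reaction mixture, 30 min at room temperature, stopped, A490 read. Triton X-100 (2% v/v) as maximal-release control, medium only as no-death control, DMSO as vehicle. Three independent experiments.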
On the technique in general: LDH in the medium is a marker of cell lysis.

Series [1] concerns Enterococcus faecium. Description: Antibacterial activity against vancomycin-resistant Enterococcus faecium ATCC 700221 after 16 to 18 hrs by broth microdilution method. The class given is functional. Summed up:
(§1)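 CLSI broth microdilution in Lysogeny Broth, eleven two-fold dilutions spanning 0.10–100 µM; ~10^5 cells per well from log-phase culture; DMSO vehicle (top 1% v/v). MIC = lowest concentration preventing growth after 16–18 h at 37 °C, supported by OD600; three independent experiments.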

The test system of series [2] is Staphylococcus aureus. Description: Antibacterial activity against methicillin-resistant Staphylococcus aureus BAA-1707 after 16 to 18 hrs by broth microdilution method. The format is functional. The method in brief: as §1
(In general: Broth dilution looks for growth in wells or tubes with falling amounts of substance.)

For series [3], the system named is Mycobacterium tuberculosis. The series can be described thus: Antibacterial activity against Mycobacterium tuberculosis H37Ra ATCC 25177 after 7 days. Conditions: H37Ra ATCC 25177, 168 h. The format is functional. Summed up:
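M. tuberculosis H37Ra grown two weeks in Middlebrook 7H9, diluted to OD600 0.01; two-fold serial dilutions 0.024–50 µM (streptomycin positive control, 0.16–340 µM); final DMSO 0.5%. Incubated 7 days at 37 °C; MIC = lowest concentration with no growth, OD600 recorded; three independent experiments.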

In series [4] the test system is Staphylococcus epidermidis. The series can be described thus: Antibacterial activity against methicillin-resistant Staphylococcus epidermidis ATCC 35984 after 16 to 18 hrs by broth microdilution method. The format is functional.
Series [5] in a line: Selectivity index, ratio of IC50 for human HeLa cells to MIC for methicillin-resistant Staphylococcus aureus BAA-1707. The class given is toxicity. Conditions: read-out: Selectivity Index. Summed up:
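HeLa cells in DMEM + 10% FBS, 37 °C, 5% CO2, at 70–80% confluence exposed 24 h to 25, 50 and 100 µM; LDH release read at 490 nm (Triton X-100 2% maximum, medium-only minimum); three independent experiments. Index = HeLa IC50 divided by MRSA BAA-1707 MIC.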

The nature of series [6]: Hemolytic activity in human RBC at 200 uM after 1 hr relative to control. The class given is ADME, cell-based, Erythrocyte. The note with it: red blood cells (erythrocytes), read-out: Activity. The method in brief: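 Human RBCs drawn fresh into EDTA were washed three times in Tris-buffered saline (0.01 M Tris, 0.155 M NaCl, pH 7.2). 2% hRBC suspension was added to compound from DMSO stock, final 200 µM, for 1 h at 37 °C, then centrifuged and supernatant OD405 read. Scaled between DMSO (0%) and Triton X (100%). Three independent experiments.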

Series [7] in a line: Half life in human serum by LC-MS analysis. The format is ADME, cell-free. Summed up: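 Human serum pre-warmed to 37 °C, spiked with prodrug from 10 mM DMSO stock plus internal standard, vortexed, then held 1 to 60 min. At each time point, acetonitrile with 0.5% formic acid was added to precipitate proteins. Released active HP was quantified as its ratio to internal standard against standard curves.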

Series [8] deals with Staphylococcus epidermidis. Description: Bactericidal activity against methicillin-resistant Staphylococcus epidermidis ATCC 35984 planktonic cells after 24 hrs by calgary biofilm device method. The class given is organism-based. The method in brief:
(§2)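 Biofilms grown 24 h at 37 °C on Calgary device pegs from mid-log culture diluted 1,000-fold in TSB + 0.5% glucose; washed pegs challenged 24 h at 37 °C with 2-fold serial dilutions. Challenge medium subcultured into fresh TSBG overnight; MBC = concentration without visible turbidity; at least three independent experiments.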

Series [9] deals with Staphylococcus epidermidis. The series can be described thus: Induction of biofilm eradication of methicillin-resistant Staphylococcus epidermidis ATCC 35984 after 24 hrs by calgary biofilm device method. The format is functional. Summed up: (§3)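 Calgary device: biofilms established 24 h at 37 °C from mid-log culture diluted 1,000-fold in TSBG (0.5% glucose), washed, exposed 24 h to 2-fold serial dilutions, then peg lid moved to fresh TSBG for 24 h recovery. MBEC = lowest concentration giving no turbidity; at least three independent experiments.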

Series [10] in a line: Stability in lysogeny broth at 37 degC up to 16 hrs by UV-vis spectrophotometric method. The format is physicochemical. Summed up: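 Compound from 10 mM DMSO stock was added to LB pre-warmed to 37 °C and incubated at 37 °C. At each time point it was extracted with an equal volume of ethyl acetate, and UV-vis spectra were scanned from 200 to 700 nm in 2 nm steps.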
Series [11] concerns Enterococcus faecium. Description: Induction of biofilm eradication of vancomycin-resistant Enterococcus faecium ATCC 700221 after 24 hrs by calgary biofilm device method. The class given is functional. Summed up: as §3
The test system of series [12] is Enterococcus faecium. The series can be described thus: Bactericidal activity against vancomycin-resistant Enterococcus faecium ATCC 700221 planktonic cells after 24 hrs by calgary biofilm device method. The class given is organism-based. Summed up:
as §2

Series [13] relates to Staphylococcus aureus. The series can be described thus: Induction of biofilm eradication of methicillin-resistant Staphylococcus aureus BAA-1707 after 24 hrs by calgary biofilm device method. The class given is functional. The method in brief: as §3
The subject of series [14] is Staphylococcus aureus. Description: Bactericidal activity against methicillin-resistant Staphylococcus aureus BAA-1707 planktonic cells after 24 hrs by calgary biofilm device method. The format is organism-based. The method in brief: as §2
Series [15] deals with Staphylococcus aureus. Description: Bactericidal activity against methicillin-resistant Staphylococcus aureus BAA-44 planktonic cells after 24 hrs by calgary biofilm device method. The format is organism-based. Summed up: as §2
Series [16] concerns Staphylococcus aureus. The series can be described thus: Antibacterial activity against methicillin-resistant Staphylococcus aureus BAA-1707 after 16 hrs by agar diffusion method. The format is functional. A general note: In agar diffusion tests the substance spreads into inoculated agar from a disc or well.
Series [17] deals with Staphylococcus epidermidis. The series can be described thus: Induction of biofilm eradication of methicillin-resistant Staphylococcus epidermidis ATCC 35984 at 1 to 10 uM after 24 hrs by live/dead staining-based fluorescence microscopic method. The class given is functional, organism-based. Summed up: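 MRSE 35984 mid-log culture diluted 1:1,000, biofilms grown 24 h at 37 °C in compartment dishes, saline-washed, then treated at 1, 5 and 10 µM in fresh medium for 24 h at 37 °C; DMSO negative control. After saline wash, live/dead stained biofilms imaged by fluorescence microscopy; three independent experiments.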

The nature of series [18]: Metal chelating activity assessed as compound-copper complex formation by UV-vis spectrometry.
A short description of series [19]: Metal chelating activity assessed as compound-Fe2+ complex formation at 5 mM by UV-vis spectrometry. Summed up:
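HP solutions given ammonium iron(II) sulfate hexahydrate; UV-vis scans 300–700 nm in 2 nm steps, λmax 374 nm. Loss of absorbance at 374 nm taken as loss of free hydroxyphenazine and formation of phenazine–iron(II) complex.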

The subject of series [20] is Staphylococcus aureus. The series can be described thus: Induction of biofilm eradication of methicillin-resistant Staphylococcus aureus 2 after 24 hrs by calgary biofilm device method. The class given is functional. Summed up: as §3
Series [21] concerns Staphylococcus aureus. The series can be described thus: Bactericidal activity against methicillin-resistant Staphylococcus aureus 2 planktonic cells after 24 hrs by calgary biofilm device method. The class given is organism-based. Summed up:
as §2

Series [22] relates to Staphylococcus aureus. The series can be described thus: Antibacterial activity against methicillin-resistant Staphylococcus aureus 2 after 16 to 18 hrs by broth microdilution method. The class given is functional. Summed up:
as §1

Usually IC50 stands for the point on the concentration scale where inhibition reaches its midpoint. The MIC is the lowest concentration that inhibits growth of the organism. A higher MIC goes with a need for much substance. In the series on HeLa, `Cc1ccc2nc3c(O)ccc(Br)c3nc2c1` had an IC50 of over 100 µM. Also, the MIC in the series with Enterococcus faecium [1] amounted to 25 µM (≈ 7.23 µg/mL); against Staphylococcus aureus [2] it was 12.5 µM (≈ 3.61 µg/mL); in series [3], 25 µM (≈ 7.23 µg/mL); in series [4] it was 12.5 µM (≈ 3.61 µg/mL). The selectivity ratio in [5] is over 8.
In general, half-life refers to the time needed for the level to fall by half in the phase considered. `CC1=C(C)C(=O)C(COC(=O)OCOc2c(Br)cc(Br)c3nc4ccccc4nc23)=C(C)C1=O`: in [6], the hemolysis at 1 h, 200 µM was at most 1%. In series [7], this compound yielded a half-life of 6.3 min. In addition, the values for the MIC (against Enterococcus faecium [1]; in the series on Staphylococcus aureus [2]; in series [4]) were 9.38 µM (≈ 5.54 µg/mL), 2.35 µM (≈ 1.39 µg/mL) and 2.35 µM (≈ 1.39 µg/mL), respectively. Moreover, the MBC in series [8] came to 37.5 µM (≈ 22.1 µg/mL); in the series on Enterococcus faecium [12] it was 12.5 µM (≈ 7.38 µg/mL); against Staphylococcus aureus [14], 25 µM (≈ 14.8 µg/mL). For the same compound, the MBEC amounted to 150 µM in [9], 9.38 µM in the series on Enterococcus faecium [11] and 75 µM in the series on Staphylococcus aureus [13]. For the same compound, the Stability result in [10] is “Stable”.
Consider `Oc1c(Br)cc(Br)c2nc3cc(Cl)ccc3nc12`, for which the hemolysis at 1 h, 200 µM in series [6] was at most 1%. In addition, the MBC (in the series on Staphylococcus aureus [15]; in series [8]; against Staphylococcus aureus [21]) was 6.25 µM (≈ 2.43 µg/mL) each time. The same compound registered a 50% inhibitory concentration (IC50) with HeLa of over 100 µM. In addition, the MBEC in series [9] was determined as 37.5 µM; with Staphylococcus aureus [20], 25 µM; in the series on Staphylococcus aureus [13], 4.69 µM. For the same compound, the “inhibition zone (IZ)” value in the series with Staphylococcus aureus [16] was 4.25 cm2. In addition, the result in [17], in series [18] and in [19] was Active. The MIC turned out to be 0.038 µM (≈ 0.0148 µg/mL) in the series on Staphylococcus aureus [2], 3.13 µM (≈ 1.22 µg/mL) in series [3], 0.1 µM (≈ 0.0388 µg/mL) in series [4] and 0.1 µM (≈ 0.0388 µg/mL) against Staphylococcus aureus [22].
